# The RNAGym collection of RNA variant scans (doi:10.1002/anie.201605470)
# B1: Osa-1-4 twister ribozyme (parent)
# chain: CCGCCUAACACUGCCAAUGCCGGUCCCAAGCCCGGAUAAAAGUGGAGGGGGCGG
# Variants of: B1
# Assay: self-cleavage, relative activity (ratio to wild type); higher = more cleavage; co-transcriptional
# Outline: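 The 48 positions downstream of the cleavage site in a 54-nucleotide Oryza sativa twister ribozyme template were synthesised at 97 % wild-type base and 1 % of each other base. The template was transcribed in vitro at 37 °C for 2 h, with self-cleavage allowed during transcription. Reads with or without upstream sequence after deep sequencing marked cleavage status, and relative activity is fraction cleaved normalised to wild type.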
row,Variant,self-cleavage
1,C26A G30C,0.02
2,C26A G30U,0.01
3,C26A G34A,0.05
4,C26A G34C,0.05
5,C26A G34U,0.04
6,C26A G35A,0.06
7,C26A G35C,0.04
8,C26A G35U,0.04
9,C26A G42A,0.04
10,C26A G42C,0.03
11,C26A G42U,0.02
12,C26A G44A,0.05
13,C26A G44C,0.05
14,C26A G44U,0.05
15,C26A G45A,0.02
16,C26A G45C,0.02
17,C26A G45U,0.02
18,C26A G47A,0.03
19,C26A G47C,0.02
20,C26A G47U,0.03
21,C26A G48A,0.03

row,Variant,self-cleavage
1,C26A G48C,0.1
2,C26A G48U,0.7
3,C26A G49A,0.02
4,C26A G49C,0.02
5,C26A G49U,0.02
6,C26A G50A,0.07
7,C26A G50C,0.05
8,C26A G50U,0.05
9,C26A G51A,0.06
10,C26A G51C,0.02
11,C26A G51U,0.04
12,C26A G53A,0.06
13,C26A G53C,0.02
14,C26A G53U,0.04
15,C26A G54A,0.06
16,C26A G54C,0.05
17,C26A G54U,0.12
18,C26A U12A,0.04
19,C26A U12C,0.03
20,C26A U12G,0.04
21,C26A U18A,0.05

row,Variant,self-cleavage
1,C26A U18C,0.06
2,C26A U18G,0.12
3,C26A U24A,0.03
4,C26A U24C,0.02
5,C26A U24G,0.01
6,C26A U37A,0.05
7,C26A U37C,0.07
8,C26A U37G,0.07
9,C26A U43A,0.05
10,C26A U43C,0.04
11,C26A U43G,0.04
12,C26G,0.09
13,C26G C9A,0.02
14,C26G C9G,0.09
15,C26G C9U,0.04
16,C26G C27A,0.05
17,C26G C27G,0.11
18,C26G C27U,0.07
19,C26G C31A,0.02
20,C26G C31G,0.05
21,C26G C31U,0.06

row,Variant,self-cleavage
1,C26G C32A,0.03
2,C26G C32G,0.09
3,C26G C32U,0.04
4,C26G C33A,0.05
5,C26G C33G,0.04
6,C26G C33U,0.07
7,C26G C52A,0.12
8,C26G C52G,0.16
9,C26G C52U,0.11
10,C26G G13A,0.03
11,C26G G13C,0.01
12,C26G G13U,0.01
13,C26G G19A,0.08
14,C26G G19C,0.04
15,C26G G19U,0.05
16,C26G G22A,0.15
17,C26G G22C,0.06
18,C26G G22U,0.08
19,C26G G23A,0.08
20,C26G G23C,0.04
21,C26G G23U,0.02
